# APOBEC3G inh: APOBEC3G DNA deaminase inhibitors, primary screen, biochemical, fluorescence, single-stranded DNA substrate, uHTS; recombinant A3G, ssDNA deamination FAM/TAMRA fluorescence; inhibition, % at 20 µM; 330,000 tested, 0.28% active; AID 493012, 2011;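 active = inhibition of at least 40% at 20 µM, with no more than 30% in the related APOBEC3A deaminase screen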;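 note: plate controls were DMSO wells with A3G for no effect and wells lacking A3G enzyme for full effect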
# UCH37 inh: inhibitors of human UCH37 deubiquitinase, primary screen, biochemical, Ub-AMC cleavage, fluorescence. purified proteasome/UCH37. 330,000 tested, 0.33% active. AID 588478, 2011. Ubiquitin carboxyl-terminal hydrolase isozyme L5 (Homo sapiens), Q9Y5K5. inhibition, % (test concentration not listed);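 active = mean inhibition over replicate wells above about 20%, limit read from the data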;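 note: 0% = compound-free wells with enzyme and 100% = wells lacking proteasome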
#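 Assay system: Proteasome-bound UCH37. Buffer or medium: pH 7.4 Tris-HCl (50 mM) with ovalbumin, ATP-MgCl2, DTT. Incubation: 30 min preincubation with enzyme, 25 min cleavage at room temperature. Measured by: fluorescence, ex 355 nm, em 460 nm. Read-out basis: percent inhibition. Control set: wells without proteasome as full block, compound-free enzyme plus substrate as uninhibited.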
# AHR act: AHR activators, primary screen, cell-based, luminescence, luciferase reporter, human | Aryl hydrocarbon receptor (Homo sapiens), P35869 | AHR-responsive luciferase reporter cells | activation, % at 5 µM | 320,000 tested, 2.5% active; in the data active = activation above about 47%;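 note: 0% = vehicle wells and 100% = reference agonist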
# Arr AP2 block: inhibitors of beta-arrestin/AP2 binding, primary screen, biochemical, GPCR trafficking, flow cytometry; beta-arrestin 1 C-terminal peptide binding to AP2 beta2-adaptin appendage (human); FITC-arrestin peptide / GST-AP2 beads; AP2 beta2 appendage carries R879A mutation; inhibition, % at 10 µM; 340,000 tested, 0.31% active;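 active = inhibition above a set limit, near 3 SD of compounds lacking own fluorescence, cut at about 54% in these data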;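 note: plate controls were DMSO wells for no effect and 5 µM unlabelled arrestin peptide for full effect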
#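 test system = AP2 appendage R879A on GSH beads | buffer or medium = PBS plus Tween 20 (0.05%) and BSA (0.1%) | incubation = 12 min plus 1 h, RT | detection = bead flow cytometry, FITC channel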
# APOBEC3A inh: APOBEC3A ssDNA deaminase inhibitors, primary screen, selectivity assay for APOBEC3G inhibitor project, biochemical, FAM/TAMRA oligo cleavage fluorescence | recombinant A3A, FAM/TAMRA ssDNA deamination fluorescence | inhibition, % at 20 µM | 330,000 tested, 0.41% active;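 active = at least 40% inhibition at 20 µM here, with at most 30% in a related deaminase screen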;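 note: plate controls were A3A with DMSO for no effect and wells lacking A3A enzyme for full effect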
# PolyA inhibitor: polyadenylation inhibitors in yeast reporter cells, primary screen, luminescence, S. cerevisiae. S. cerevisiae SKY197-pL101 polyadenylation reporter, beta-gal luminescence; efflux-impaired pdr1/pdr3 knockout yeast; score 100 = 6 SD above DMSO. AID 1875, 2009. 300,000 tested, 0.02% active. activity score, % at 12 µM;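 active = lowest replicate activity score at least 50, where 100 means six control SD above control mean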;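 note: yeast exposed to compound for 9 h at 30 °C; higher score means more reporter readthrough which indicates perturbed polyadenylation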
# Arr AP2 CP1: inhibitors of arrestin peptide binding to AP2, confirmation, biochemical, cherry pick 1, flow cytometry beads; GST-AP2 beads, FITC arrestin peptide binding; GST-fused beta2-adaptin appendage, R879A mutant; inhibition, % at 10 µM; 1,300 tested, 2% active; shares compounds with Arr AP2 block; AID 504908, 2011;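 active = inhibition above a set limit, roughly 3 SD of non-fluorescent compound noise, cut at about 38% in these data; inactive = inhibition at or below that limit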;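 note: loss of bead fluorescence from 50 nM FITC arrestin peptide bound to appendage; 0% = negative control wells and 100% = excess unlabelled arrestin peptide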
# Target sequence (P63010 whole entry, looked up, the tested form may be a part, one chain of several): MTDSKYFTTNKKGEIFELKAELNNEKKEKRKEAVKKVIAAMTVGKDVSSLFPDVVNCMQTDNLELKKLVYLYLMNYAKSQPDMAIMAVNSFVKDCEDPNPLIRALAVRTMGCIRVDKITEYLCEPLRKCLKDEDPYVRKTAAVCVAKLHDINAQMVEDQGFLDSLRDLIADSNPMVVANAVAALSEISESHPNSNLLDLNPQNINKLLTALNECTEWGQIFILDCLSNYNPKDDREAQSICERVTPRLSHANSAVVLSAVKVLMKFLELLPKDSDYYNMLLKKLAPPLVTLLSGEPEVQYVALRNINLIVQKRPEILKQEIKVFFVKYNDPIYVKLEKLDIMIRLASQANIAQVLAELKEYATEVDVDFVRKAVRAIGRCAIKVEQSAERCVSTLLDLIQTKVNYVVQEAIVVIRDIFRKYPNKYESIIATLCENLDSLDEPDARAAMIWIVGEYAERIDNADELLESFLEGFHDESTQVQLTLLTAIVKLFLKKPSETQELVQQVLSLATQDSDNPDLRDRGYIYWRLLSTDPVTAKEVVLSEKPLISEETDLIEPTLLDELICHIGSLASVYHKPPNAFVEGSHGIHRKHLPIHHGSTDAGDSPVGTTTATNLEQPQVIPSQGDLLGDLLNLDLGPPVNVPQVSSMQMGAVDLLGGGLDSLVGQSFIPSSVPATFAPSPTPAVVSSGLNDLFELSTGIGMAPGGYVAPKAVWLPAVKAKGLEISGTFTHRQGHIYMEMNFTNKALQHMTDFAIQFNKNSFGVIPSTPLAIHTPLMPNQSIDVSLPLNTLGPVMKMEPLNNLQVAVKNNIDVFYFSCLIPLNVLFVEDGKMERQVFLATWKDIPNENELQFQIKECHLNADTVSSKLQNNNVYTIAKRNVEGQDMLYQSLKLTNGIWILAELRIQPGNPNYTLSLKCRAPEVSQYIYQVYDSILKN
# GST-FITC bead: GST-fluorescein capture on glutathione beads, confirmation, artefact control for arrestin-AP2 inhibitor project, biochemical, cherry pick 1, flow cytometry | shares compounds with Arr AP2 block | GST-fluorescein binding to GSH beads, fluorescence, counter-screen | 1,300 tested, 2% active | AID 588338, 2011 | inhibition, % at 10 µM;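 active = inhibition above 50%, about 3 SD of the inhibition seen with non-fluorescent compounds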;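 note: fluorescein maleimide labelled GST captured on 4 micron glutathione beads; higher means more loss of bead fluorescence from quenching or blocked binding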
# * hit, by the source's call; nt = no result shown. Shown are actives, neighbours in structure and some others; about 3.4% of the full set was active somewhere.
SMILES,APOBEC3G inh,UCH37 inh,AHR act,Arr AP2 block,APOBEC3A inh,PolyA inhibitor,Arr AP2 CP1,GST-FITC bead
O=C(NN=Cc1cc2c(cc1[N+](=O)[O-])OCO2)c1ccccn1,nt,4,nt,nt,nt,nt,nt,nt
CCCCC(=O)NN=Cc1sccc1C,nt,1,nt,nt,nt,nt,nt,nt
Cc1ccnn1CCC(=O)N1CCCC(Nc2ccc(F)c(F)c2)C1 (stereo unspecified),-6,5,1,67*,-5,-12,6,-2
COC(=O)c1ccc(NC(=O)c2ccc3nccnc3c2)cc1,0,2,-5,-3,1,3,nt,nt
CCSc1nnc(-c2sc3nnc(-c4ccccc4)c(-c4ccccc4)c3c2N)o1,-14,-4,-1,73*,-21,19,19,13
COc1ccccc1NS(=O)(=O)c1cccc(C(=O)N2CCCCCC2)c1,-4,1,nt,55*,-1,nt,-4,-7
Cc1cc(C)c(NC(=O)CSc2nc3ncc(Br)cc3[nH]2)c(C)c1,-4,1,12,33,-2,-5,nt,nt
COc1ccc(-c2cc(C(F)F)n3ncc(C(=O)Nc4cc(C)on4)c3n2)cc1,-3,-18,-3,104*,0,-7,-6,22
CCCCOc1ccc(Br)cc1C(C)=NNC1=NCCN1,nt,2,nt,nt,nt,nt,nt,nt
O=C(Nc1ccccc1N1CCCCC1)c1ccc(F)cc1,-2,5,1,-3,1,-15,nt,nt
Cc1cccc(C(=O)OCC(=O)NCc2ccc3c(c2)OCO3)c1C,-3,nt,0,10,-2,nt,nt,nt
CC(CC(=O)C(F)(F)F)=NNC(=O)/C(C#N)=C/N(C)C,nt,1,nt,nt,nt,nt,nt,nt
Cn1c(=O)c(C(=O)NNC(=O)c2ccccc2Br)c(O)c2ccccc21,0,0,14,56*,-1,9,-7,4
COc1ccc(OCC(=O)Nc2nc3ccc(NC(C)=O)cc3s2)cc1,-9,2,24,-13,-1,-1,nt,nt
COc1ccccc1-n1cnc2c(c1=O)c1nc3ccccc3nc1n2CCc1ccccc1,-1,-9,-8,73*,0,5,1,68*
CCOC(=O)c1c(NC(=O)c2ccc(Br)o2)sc(C)c1CC,-7,-19,21,98*,-3,2,0,-10
CCN(CC)C(=O)C1CCCN(c2ccc([N+](=O)[O-])cc2C=NNC(=O)c2ccc([N+](=O)[O-])cc2)C1 (stereo unspecified),nt,4,nt,nt,nt,nt,nt,nt
O=C1C=C(c2cc(Cl)cc(Cl)c2)C[C@@H](c2ccc3c(c2)OCO3)C1,-4,-1,30,-3,0,nt,nt,nt
COc1ccccc1/C=C/C(=O)c1ccc(NC(C)=O)cc1,-2,1,12,0,0,-8,nt,nt
Cc1[nH]c2ccccc2c1-c1csc(NC(=O)CN2CCOCC2)n1,8,5,70*,57*,8,3,-2,5
COc1ccc2c(c1)S/C(=C\C(=O)c1ccncc1)N2C,7,6,-5,91*,-12,10,5,-2
COc1ccc(C(=O)Nc2cc3c(cc2N2CCOCC2)n(C)c(=O)n3C)cc1OC,-3,-38,0,2,-2,19,-20,-13
O=C(COc1ccccc1)Nc1nc(-c2ccncc2)cs1,0,3,6,-1,-7,-7,nt,nt
O=C(c1ccc(-c2ccc([N+](=O)[O-])cc2)o1)N1CCN(S(=O)(=O)c2cccs2)CC1,-5,3,-2,65*,0,nt,3,-3
Fc1ccc(CSc2ccc(-c3ccc4c(c3)OCO4)nn2)cc1,-3,-18,1,7,-1,5,nt,nt
SMILES,APOBEC3G inh,UCH37 inh,AHR act,Arr AP2 block,APOBEC3A inh,PolyA inhibitor,Arr AP2 CP1,GST-FITC bead
Cc1cc(C)c(OCC(=O)Nc2nc3ccccc3[nH]2)c(C)c1,-1,nt,4,56*,-1,-10,5,3
COc1cc(C(=O)Oc2ccccc2C=NNC(=O)c2ccc(C)c(Cl)c2)cc(OC)c1OC,nt,2,nt,nt,nt,nt,nt,nt
CC(=O)Cn1cnc2c(sc3nc(C)cc(C)c32)c1=O,11,3,-5,0,1,-5,nt,nt
Cc1cc(C(=O)Nn2cnc3ccccc3c2=O)ccc1[N+](=O)[O-],-10,1,-1,54*,-1,-3,2,3
O=C(Cc1ccccc1[N+](=O)[O-])N1CCN(c2ccccc2F)CC1,-3,1,9,61*,-2,-18,1,4
CCCCn1c(N)c(N(CCOC)C(=O)COC(=O)COc2ccccc2C#N)c(=O)[nH]c1=O,-4,0,14,56*,-2,5,19,3
O=C(NN=Cc1ccc([N+](=O)[O-])o1)c1cn(-c2ccccc2)nc1-c1ccc(F)cc1,nt,5,nt,nt,nt,nt,nt,nt
COc1ccc(C=NNC(=O)CNC(=O)C2COc3ccccc3O2)cc1[N+](=O)[O-] (stereo unspecified),nt,-1,nt,nt,nt,nt,nt,nt
COCc1cc(=O)[nH]c(N=C(N)Nc2ccc(C)cc2C)n1,nt,1,nt,nt,nt,nt,nt,nt
CCOc1ccc(OCCC(=O)Nc2ccc3c(c2)OCO3)cc1,1,5,4,3,3,nt,-1,-3
Cn1c(O)c(N=NC(=O)CNC(=O)c2ccccc2)c2ccccc21,0,4,3,-4,0,-12,nt,nt
CCn1c(SCC(=O)NN=C/C=C/c2ccco2)nnc1-c1ccccc1,nt,7,nt,nt,nt,nt,nt,nt
COc1ccc(C=NOCC(=O)Nn2c(C)nc3ccccc3c2=O)cc1,nt,4,nt,nt,nt,nt,nt,nt
